Measurements published in ChEMBL document CHEMBL1759851, “Facile synthesis and stereochemical investigation of Mannich base derivatives: evaluation of antioxidant property and antituberculostic potency” (2011).

Key:
Format in all cases: functional
[1] = system: Radical scavenging activity; assay: Antioxidant activity assessed as DPPH radical scavenging activity at 100 ug/mL after 30 mins
How it was run: (§1)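 Oxime ethers tested by DPPH radical scavenging (Blois method, slightly modified). Sample and DPPH solution mixed gently and left at room temperature for 30 min. Optical density read at 530 nm on a microplate reader. Scavenging reported as % inhibition at each test concentration.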

[2] = system: Mycobacterium tuberculosis; assay: Antituberculosis activity against Mycobacterium tuberculosis H37Rv
How it was run: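 Zone-of-inhibition assay against M. tuberculosis H37Rv. Zone diameters were scored on an activity index: 0–5 mm, 6–10 mm (+), 11–15 mm (++), 16–20 mm (+++), and a top band (++++) for larger zones.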

[3] = system: Radical scavenging activity; assay: Antioxidant activity assessed as DPPH radical scavenging activity at 200 ug/mL after 30 mins; how it was run: as §1
[4] = system: Radical scavenging activity; assay: Antioxidant activity assessed as DPPH radical scavenging activity at 400 ug/mL after 30 mins; how it was run: as §1
[5] = system: Radical scavenging activity; assay: Antioxidant activity assessed as DPPH radical scavenging activity at 800 ug/mL after 30 mins; how it was run: as §1
[6] = system: Radical scavenging activity; assay: Antioxidant activity assessed as DPPH radical scavenging activity at 10 ug/mL after 30 mins; how it was run: as §1

CO/N=C1\[C@H]2CCC[C@@H]1[C@H](c1ccc(C(C)C)cc1)N[C@@H]2c1ccc(C(C)C)cc1
inhibition [1]: 15.3%
inhibition zone (IZ) [2]: 6 mm

CCOc1ccc([C@H]2N[C@@H](c3ccc(OCC)cc3)[C@H]3CCC[C@@H]2/C3=N\OC)cc1
inhibition [1]: 23.2%
inhibition [3]: 30.8%
inhibition zone (IZ) [2]: 6 mm

CO/N=C1\[C@H]2CCC[C@@H]1[C@H](c1ccc(F)cc1)N(C)[C@@H]2c1ccc(F)cc1
inhibition [1]: 2.4%
inhibition zone (IZ) [2]: <=21 mm

CO/N=C1\[C@H]2CCC[C@@H]1[C@H](c1ccccc1OC)N(C)[C@@H]2c1ccccc1OC
inhibition [4]: 40.2%
inhibition [1]: 15.4%
inhibition [3]: 24.9%

CO/N=C1\[C@H]2CCC[C@@H]1[C@H](c1cccc(Cl)c1)N[C@@H]2c1cccc(Cl)c1
inhibition [1]: 4.77%
inhibition zone (IZ) [2]: 0 mm

CO/N=C1\[C@H]2CCC[C@@H]1[C@H](c1ccccc1)N(C)[C@@H]2c1ccccc1
inhibition [1]: 10.7%
inhibition [3]: 13.8%

CO/N=C1\[C@H]2CCC[C@@H]1[C@H](c1ccc(C)cc1)N(C)[C@@H]2c1ccc(C)cc1
inhibition [1]: 19.8%
inhibition [3]: 22%
inhibition zone (IZ) [2]: 6 mm

CO/N=C1\[C@H]2CCC[C@@H]1[C@H](c1ccc(OC(C)=O)c(OC)c1)N[C@@H]2c1ccc(OC(C)=O)c(OC)c1
inhibition [5]: 88.8%
inhibition [4]: 78.3%
inhibition [1]: 32.4%
inhibition [3]: 52.9%

CO/N=C1\[C@H]2CCC[C@@H]1[C@H](c1ccc(Br)cc1)N(C)[C@@H]2c1ccc(Br)cc1
inhibition [1]: 12.1%
inhibition zone (IZ) [2]: 0 mm

NNC(=O)c1ccncc1 [ISONIAZID]
inhibition zone (IZ) [2]: <=21 mm

CO/N=C1\[C@H]2CCC[C@@H]1[C@H](c1ccccc1C)N[C@@H]2c1ccccc1C
inhibition [1]: 9.5%
inhibition zone (IZ) [2]: 0 mm

C=CCOc1ccc([C@H]2N[C@@H](c3ccc(OCC=C)cc3)[C@H]3CCC[C@@H]2/C3=N\OC)cc1
inhibition [4]: 31.8%
inhibition [1]: 21.7%
inhibition [3]: 25.8%
inhibition zone (IZ) [2]: <=21 mm

CO/N=C1\[C@H]2CCC[C@@H]1[C@H](c1ccc(OC)cc1)N[C@@H]2c1ccc(OC)cc1
inhibition [1]: 13.9%
inhibition zone (IZ) [2]: 6 mm

CO/N=C1\[C@H]2CCC[C@@H]1[C@H](c1ccc(F)cc1)N[C@@H]2c1ccc(F)cc1
inhibition [1]: 3.6%
inhibition zone (IZ) [2]: 16 mm

CCCOc1ccc([C@H]2N[C@@H](c3ccc(OCCC)cc3)[C@H]3CCC[C@@H]2/C3=N\OC)cc1
inhibition [1]: 23.9%
inhibition [3]: 38.5%
inhibition zone (IZ) [2]: 6 mm

CO/N=C1\[C@H]2CCC[C@@H]1[C@H](c1ccc(OC)cc1)N(C)[C@@H]2c1ccc(OC)cc1
inhibition [4]: 58.8%
inhibition [1]: 20.9%
inhibition [3]: 41.9%
inhibition zone (IZ) [2]: 6 mm

CCc1ccc([C@H]2N[C@@H](c3ccc(CC)cc3)[C@H]3CCC[C@@H]2/C3=N\OC)cc1
inhibition [1]: 11.9%
inhibition zone (IZ) [2]: 0 mm

CO/N=C1\[C@H]2CCC[C@@H]1[C@H](c1ccc(Br)cc1)N[C@@H]2c1ccc(Br)cc1
inhibition [1]: 5.72%
inhibition zone (IZ) [2]: 0 mm

CO/N=C1\[C@H]2CCC[C@@H]1[C@H](c1ccccc1Br)N[C@@H]2c1ccccc1Br
inhibition [1]: 5.28%

CO/N=C1\[C@H]2CCC[C@@H]1[C@H](c1ccccc1)N[C@@H]2c1ccccc1
inhibition [4]: 24.4%
inhibition [1]: 10.5%
inhibition [3]: 18.7%
inhibition zone (IZ) [2]: 0 mm

CO/N=C1\[C@H]2CCC[C@@H]1[C@H](c1ccccc1Cl)N[C@@H]2c1ccccc1Cl
inhibition [1]: 6.47%
inhibition zone (IZ) [2]: 6 mm

CCCCOc1ccc([C@H]2N[C@@H](c3ccc(OCCCC)cc3)[C@H]3CCC[C@@H]2/C3=N\OC)cc1
inhibition [1]: 27.8%
inhibition [3]: 43.9%
inhibition zone (IZ) [2]: 6 mm

CO/N=C1\[C@H]2CCC[C@@H]1[C@H](c1cccc(Br)c1)N[C@@H]2c1cccc(Br)c1
inhibition [1]: 4.35%

CO/N=C1\[C@H]2CCC[C@@H]1[C@H](c1ccc(OCc3ccccc3)cc1)N[C@@H]2c1ccc(OCc2ccccc2)cc1
inhibition [1]: 27.9%
inhibition [3]: 47.8%
inhibition zone (IZ) [2]: <=21 mm

CCOc1ccccc1[C@H]1N[C@@H](c2ccccc2OCC)[C@H]2CCC[C@@H]1/C2=N\OC
inhibition [1]: 10.2%
inhibition zone (IZ) [2]: 6 mm

CO/N=C1\[C@H]2CCC[C@@H]1[C@H](c1ccccc1Cl)N(C)[C@@H]2c1ccccc1Cl
inhibition [1]: 11.4%
inhibition zone (IZ) [2]: 11 mm

CO/N=C1\[C@H]2CCC[C@@H]1[C@H](c1ccccc1F)N[C@@H]2c1ccccc1F
inhibition [1]: 2.33%
inhibition zone (IZ) [2]: 11 mm

CO/N=C1\[C@H]2CCC[C@@H]1[C@H](c1ccc(Cl)cc1)N[C@@H]2c1ccc(Cl)cc1
inhibition [1]: 6.58%
inhibition zone (IZ) [2]: 11 mm

CO/N=C1\[C@H]2CCC[C@@H]1[C@H](c1ccccc1OC)N[C@@H]2c1ccccc1OC
inhibition [1]: 16%
inhibition [3]: 20.7%
inhibition zone (IZ) [2]: 6 mm

O=C1O[C@H]([C@@H](O)CO)C(O)=C1O
inhibition [6]: 98.5%

CO/N=C1\[C@H]2CCC[C@@H]1[C@H](c1cccc(F)c1)N[C@@H]2c1cccc(F)c1
inhibition [1]: 0.97%
inhibition zone (IZ) [2]: 6 mm

CO/N=C1\[C@H]2CCC[C@@H]1[C@H](c1ccc(Cl)cc1)N(C)[C@@H]2c1ccc(Cl)cc1
inhibition [1]: 11.9%
inhibition zone (IZ) [2]: 11 mm

CO/N=C1\[C@H]2CCC[C@@H]1[C@H](c1ccc(C)cc1)N[C@@H]2c1ccc(C)cc1
inhibition [1]: 14.5%
inhibition zone (IZ) [2]: 0 mm

CO/N=C1\[C@H]2CCC[C@@H]1[C@H](c1ccccc1C)N(C)[C@@H]2c1ccccc1C
inhibition [1]: 15.3%
inhibition zone (IZ) [2]: 6 mm

CO/N=C1\[C@H]2CCC[C@@H]1[C@H](c1ccc(SC)cc1)N[C@@H]2c1ccc(SC)cc1
inhibition [1]: 17.6%
inhibition [3]: 22.5%
inhibition zone (IZ) [2]: 11 mm

CO/N=C1\[C@H]2CCC[C@@H]1[C@H](c1cccc(OC)c1)N[C@@H]2c1cccc(OC)c1
inhibition [1]: 13.5%

CO/N=C1\[C@H]2CCC[C@@H]1[C@H](c1cccc(OC)c1)N(C)[C@@H]2c1cccc(OC)c1
inhibition [4]: 26.8%
inhibition [1]: 10.7%
inhibition [3]: 13.8%
